Laboratory results reported in ChEMBL document CHEMBL3997850 (ACS Med Chem Lett, 2017).

Legend:
Cytochrome P450 2C9 = Cytochrome P450 2C9 (Homo sapiens, UniProt P11712); assay: Inhibition of recombinant human CYP2C9 assessed as decrease in hydroxylation of 7-methoxy-4-(trifluoromethyl)-coumarin by fluorimetric method; type: ADME; conditions: recombinant enzyme
In short: (§1)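 Recombinant human isozymes with substrate at Km concentration: CYP2C9 with 7-methoxy-4-(trifluoromethyl)coumarin, CYP2D6 with 7-methoxy-4-methylcoumarin. Hydroxylation read fluorimetrically, inhibitor 0–25 µM.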

Liver [1] = assay: Intrinsic clearance in rat hepatic S9 fraction at 5 uM in presence of UDPGA measured over 30 mins by LC/MS analysis; type: ADME; conditions: s9, 0.5 h
Liver [2] = assay: Intrinsic clearance in rat hepatic S9 fraction at 5 uM in presence of UDPGA/NADPH measured over 30 mins by LC/MS analysis; type: ADME, tissue-based; conditions: s9, 0.5 h
In short: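 Rat hepatic S9 (2 mg/mL protein) with compound 5 µM, 50 mM Tris-HCl pH 7.5, 8 mM MgCl2, 2 mM NADPH, 2 mM UDPGA, 12.7 µM alamethicin, 37 °C. Reaction started with S9. Aliquots taken over 0–30 min, quenched with acetonitrile, analyzed by LC/MS.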

Rattus norvegicus = assay: AUC in rat at 5 mg/kg, iv or 5 mg/kg, po by LC/MS/MS analysis; type: ADME, organism-based; conditions: in vivo
In short: (§2)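 Male rats, 5 mg/kg IV in 10% DMAC/saline or 5 mg/kg oral in 0.5% aqueous methylcellulose. Plasma (EDTA) sampled pre-dose to 24 h. Quantified by acetonitrile precipitation and LC/MS/MS (2–10000 nM range, 0.1 mL). Non-compartmental analysis of concentration–time data.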

Cynomolgus monkey = assay: AUC in cynomolgus monkey at 4 mg/kg, iv or 10 mg/kg, po by LC/MS/MS analysis; type: ADME, organism-based, Macaca fascicularis; conditions: in vivo
In short: (§3)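 Male cynomolgus monkeys given 4 mg/kg IV (5% DMAC, 40% propylene glycol in saline) or 10 mg/kg orally (0.5% methylcellulose). EDTA plasma collected pre-dose through 24 h. Acetonitrile protein precipitation, then LC/MS/MS quantification, linear 2–10000 nM. PK parameters by standard non-compartmental methods.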

[3] = Half life in rat at 5 mg/kg, po by LC/MS/MS analysis; type: ADME, organism-based; conditions: in vivo; in short: as §2
[4] = Half life in cynomolgus monkey at 10 mg/kg, po by LC/MS/MS analysis; type: ADME, organism-based, Macaca fascicularis; conditions: in vivo; in short: as §3
Cytochrome P450 3A4 = Cytochrome P450 3A4 (Homo sapiens, UniProt P08684); assay: Inhibition of recombinant human CYP3A4 assessed as decrease in hydroxylation of 7-benzyloxy-4-trifluoromethyl-coumarin by fluorescence assay; type: ADME; conditions: recombinant enzyme
In short: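 Recombinant human CYP1A2 or CYP3A4 with 7-benzyloxy-4-trifluoromethyl-coumarin at Km concentration; hydroxylation read by fluorescence. Inhibitor tested at 0–25 µM.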

Cytochrome P450 2D6 = Cytochrome P450 2D6 (Homo sapiens, UniProt P10635); assay: Inhibition of recombinant human CYP2D6 assessed as decrease in hydroxylation of 7-methoxy-4-methylcoumarin by fluorimetric method; type: ADME; conditions: recombinant enzyme; in short: as §1
[5] = Clearance in rat at 5 mg/kg, iv or 5 mg/kg, po by LC/MS/MS analysis; type: ADME, organism-based; conditions: in vivo; in short: as §2
[6] = Clearance in beagle dog at 5 mg/kg, iv or 10 mg/kg, po by LC/MS/MS analysis; type: ADME, organism-based, Canis lupus familiaris; conditions: in vivo
In short: (§4)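 Male beagle dogs dosed 5 mg/kg IV in 10% DMAC in saline or 10 mg/kg oral in 5% DMAC in 0.5% methylcellulose. EDTA blood taken from pre-dose to 24 h and spun to plasma. Plasma proteins precipitated with acetonitrile, then LC/MS/MS (linear 2–10000 nM, 0.1 mL plasma). Parameters derived by non-compartmental analysis.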

[7] = Clearance in cynomolgus monkey at 4 mg/kg, iv or 10 mg/kg, po by LC/MS/MS analysis; type: ADME, organism-based, Macaca fascicularis; conditions: in vivo; in short: as §3
[8] = Volume of distribution at steady state in rat at 5 mg/kg, iv or 5 mg/kg, po by LC/MS/MS analysis; type: ADME, organism-based; conditions: in vivo, read-out: Vdss; in short: as §2
Canis familiaris [9] = assay: AUC in beagle dog at 5 mg/kg, iv or 10 mg/kg, po by LC/MS/MS analysis; type: ADME, organism-based, Canis lupus familiaris; conditions: in vivo; in short: as §4
[10] = Oral bioavailability in cynomolgus monkey at 10 mg/kg by LC/MS/MS analysis; type: ADME, organism-based, Macaca fascicularis; conditions: in vivo; in short: as §3
Mus musculus [11] = assay: Toxicity in mouse up to 2000 mg/kg/day after 28 days by histopathology test; type: organism-based; conditions: in vivo, 672 h
Mus musculus [12] = assay: Toxicity in mouse assessed as change in body weight up to 2000 mg/kg/day after 28 days; type: organism-based; conditions: in vivo, 672 h
Canis familiaris [13] = assay: Toxicity in dog up to 500 mg/kg/day after 28 days by clinical pathology test; type: organism-based, Canis lupus familiaris; conditions: in vivo, 672 h
Canis familiaris [14] = assay: Toxicity in dog assessed as change in body weight up to 500 mg/kg/day after 28 days; type: organism-based, Canis lupus familiaris; conditions: in vivo, 672 h

Cytochrome P450 2D6, sequence (P10635 whole entry): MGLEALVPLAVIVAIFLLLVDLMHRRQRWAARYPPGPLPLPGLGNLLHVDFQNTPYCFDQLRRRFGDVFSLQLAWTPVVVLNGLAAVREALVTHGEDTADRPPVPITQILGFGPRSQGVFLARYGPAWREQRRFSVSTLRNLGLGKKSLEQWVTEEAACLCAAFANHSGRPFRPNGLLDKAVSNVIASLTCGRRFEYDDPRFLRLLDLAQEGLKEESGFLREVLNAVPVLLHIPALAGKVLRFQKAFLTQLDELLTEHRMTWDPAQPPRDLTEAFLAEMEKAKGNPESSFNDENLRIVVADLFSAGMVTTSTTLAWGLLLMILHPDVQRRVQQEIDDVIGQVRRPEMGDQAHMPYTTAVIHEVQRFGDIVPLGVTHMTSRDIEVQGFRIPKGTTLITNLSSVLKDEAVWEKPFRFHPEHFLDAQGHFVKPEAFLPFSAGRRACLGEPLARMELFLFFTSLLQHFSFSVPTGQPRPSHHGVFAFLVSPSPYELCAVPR
Cytochrome P450 2C9, sequence (P11712 whole entry): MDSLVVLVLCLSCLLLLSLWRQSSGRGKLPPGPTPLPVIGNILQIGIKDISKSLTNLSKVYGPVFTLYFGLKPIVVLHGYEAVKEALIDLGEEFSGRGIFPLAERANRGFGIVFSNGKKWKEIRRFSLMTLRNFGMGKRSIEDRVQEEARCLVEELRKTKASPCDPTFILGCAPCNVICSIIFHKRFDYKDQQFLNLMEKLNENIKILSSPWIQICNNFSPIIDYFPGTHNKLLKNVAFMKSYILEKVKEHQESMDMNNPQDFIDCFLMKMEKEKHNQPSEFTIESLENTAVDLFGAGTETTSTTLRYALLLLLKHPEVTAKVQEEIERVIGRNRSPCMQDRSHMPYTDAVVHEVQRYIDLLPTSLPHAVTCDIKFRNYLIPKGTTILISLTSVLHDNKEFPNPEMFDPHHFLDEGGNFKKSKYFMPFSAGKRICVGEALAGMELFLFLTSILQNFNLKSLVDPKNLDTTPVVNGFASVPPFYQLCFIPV
Cytochrome P450 3A4, sequence (P08684 whole entry): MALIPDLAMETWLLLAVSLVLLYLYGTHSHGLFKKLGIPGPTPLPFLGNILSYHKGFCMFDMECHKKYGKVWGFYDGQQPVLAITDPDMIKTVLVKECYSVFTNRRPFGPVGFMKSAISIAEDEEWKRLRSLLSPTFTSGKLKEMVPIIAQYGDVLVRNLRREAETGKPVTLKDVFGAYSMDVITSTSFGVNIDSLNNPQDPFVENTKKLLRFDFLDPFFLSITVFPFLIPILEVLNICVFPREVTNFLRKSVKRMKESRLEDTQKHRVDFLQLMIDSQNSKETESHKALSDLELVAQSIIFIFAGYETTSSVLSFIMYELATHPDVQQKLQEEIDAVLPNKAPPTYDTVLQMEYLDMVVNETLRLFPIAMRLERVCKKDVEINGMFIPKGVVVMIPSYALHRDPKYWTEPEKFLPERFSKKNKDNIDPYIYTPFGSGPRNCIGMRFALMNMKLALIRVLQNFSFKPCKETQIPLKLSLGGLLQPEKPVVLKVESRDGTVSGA

- inhibition (INH) (Cytochrome P450 2C9): Not Active
- CLH (Liver [1]): 6.7 mL/min/kg
- CLH (Liver [2]): 12 mL/min/kg
- AUC (Rattus norvegicus): 1.3 µM·h
- AUC (Cynomolgus monkey): 9.3 µM·h
- half-life [3]: 2.2 h
- half-life [4]: 2.7 h
- inhibition (INH) (Cytochrome P450 3A4): Not Active
- inhibition (INH) (Cytochrome P450 2D6): Not Active
- clearance [5]: 18.3 mL/min/kg
- clearance [6]: 8.33 mL/min/kg
- clearance [7]: 13.3 mL/min/kg
- Vd [8]: 2 L/kg
- AUC (Canis familiaris [9]): 29 µM·h
- bioavailability [10]: 33%
SMILES: NS(=O)(=O)NCCNc1nonc1C(=NO)Nc1ccc(F)c(Br)c1 [EPACADOSTAT]
- Activity (Mus musculus [11]): Non-Toxic
- Activity (Mus musculus [12]): Non-Toxic
- Activity (Canis familiaris [13]): Non-Toxic
- Activity (Canis familiaris [14]): Non-Toxic
